The subject of data set [1] is Saccharomyces cerevisiae. Nature of the data set: Antifungal activity against Saccharomyces cerevisiae ATCC 9763. In kind it is functional. A digest of the protocol: (§1)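 CLSI M27-A3 broth microdilution in RPMI-1640 buffered to pH 7.0 with MOPS. Inoculum 1-5 × 10^3 CFU/mL. Compound twofold dilutions from 250 to 0.24 µg/ml, final DMSO <1%. Incubated at 35 °C in a moist, dark chamber and read at 48 h. MIC is the lowest concentration giving total growth inhibition. For MFC, 5 µL from clear wells was plated in duplicate on SDA; MFC is the lowest concentration with no growth.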

Data set [2] relates to Nannizzia gypsea. Kind of data set: Antifungal activity against Microsporum gypseum C 115 2000. In kind it is functional. Put shortly: (§2)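 Dermatophytes tested by CLSI M38-A2 microdilution in MOPS-buffered RPMI-1640 at pH 7.0. Inoculum 1-5 × 10^3 CFU/mL; compounds 250 to 0.24 µg/ml in twofold steps, final DMSO <1%. Incubated at 28 °C in a moist, dark chamber and read according to control growth. MIC is the lowest concentration with complete inhibition. MFC is the lowest concentration with no growth after duplicate subculture on SDA.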

Data set [3] deals with Cryptococcus neoformans. Kind of data set: Antifungal activity against Cryptococcus neoformans ATCC 32264. In kind it is functional. Put shortly: as §1
Data set [4] has as its system Aspergillus niger. Nature of the data set: Antifungal activity against Aspergillus niger ATCC 9029. Type of data set: functional. Put shortly:
(§3)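 Broth microdilution per CLSI M38-A2 in RPMI-1640 with MOPS at pH 7.0. Inoculum 1-5 × 10^3 CFU/mL, with twofold compound dilutions spanning 250-0.24 µg/ml (final DMSO <1%). Plates incubated at 35 °C, moist and dark, and read when the control fungus had grown. MIC is total growth inhibition. MFC comes from subculturing clear wells in duplicate onto SDA.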

For data set [5], the system named is Trichophyton mentagrophytes. Nature of the data set: Antifungal activity against Trichophyton mentagrophytes ATCC 9972. Type of data set: functional. Put shortly:
as §2

Data set [6] relates to Candida albicans. Nature of the data set: Antifungal activity against Candida albicans ATCC 10213. In kind it is functional. Put shortly: as §1
The subject of data set [7] is Aspergillus flavus. Kind of data set: Antifungal activity against Aspergillus flavus ATCC 9170. Type of data set: functional. Put shortly:
as §3

In data set [8] the test system is Candida tropicalis. Nature of the data set: Antifungal activity against Candida tropicalis C 131 2000. In kind it is functional. Put shortly:
as §1

The test system of data set [9] is Trichophyton rubrum. Nature of the data set: Antifungal activity against Trichophyton rubrum C 113 2000. Type of data set: functional. A digest of the protocol: as §2
The subject of data set [10] is Aspergillus fumigatus. Nature of the data set: Antifungal activity against Aspergillus fumigatus ATCC 26934. In kind it is functional. A digest of the protocol:
as §3

A short description of data set [11]: Cytotoxicity against human erythrocytes assessed as hemolysis by spectrometric analysis. Type of data set: cell-based, Erythrocyte. Put shortly: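 Human heparinized red blood cells were washed in PBS at pH 7.0 and suspended at 4% in sterile 5% glucose. Compounds from DMSO stocks were diluted in 5% glucose to final concentrations of 250 to 0.24 µg/ml and incubated with the cells at 37 °C. Released hemoglobin was read at 540 nm. HC50 is the concentration giving 50% lysis relative to the drug-free value.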

Data set [12] deals with MCF7. Nature of the data set: Cytotoxicity against human MCF7 cells assessed as cell growth after 2 days by sulforhodamine B assay. In kind it is functional. The note with it: MCF7, 48 h. A digest of the protocol:
(§4)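 NCI cell lines were run by the Monks method: cells were plated with compounds from DMSO stocks and incubated 2 days at 37 °C in 5% CO2, in duplicate. Cells were fixed with cold TCA, stained with 0.4% SRB, and the bound dye was solubilized in 10 mM tris-base and read at 515 nm. The zero-day control was subtracted, and GI50 was taken from the curves.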
On the technique in general: The SRB assay estimates cell density from bound dye.

Data set [13] relates to SF-268. Kind of data set: Cytotoxicity against human SF268 cells assessed as cell growth after 2 days by sulforhodamine B assay. In kind it is functional. The settings on record: SF-268, 48 h. A digest of the protocol: as §4
Data set [14] relates to NCI-H460. Nature of the data set: Cytotoxicity against human H460 cells assessed as cell growth after 2 days by sulforhodamine B assay. Type of data set: functional. The note with it: NCI-H460, 48 h. A digest of the protocol:
as §4

SMILES strings stand for the structures. ≈ marks a conversion by molar mass, not a printed value.

As a reminder, the MFC is the lowest tested concentration that kills the fungus rather than only halting it. Read a high MFC as less potent killing. The term MIC denotes the lowest concentration found to suppress growth. A low value points to inhibition by little substance. Turning to `CC1=CC(=O)N(CCCCc2ccccc2)C1O` (configuration not stated), the MFC in [1], in data set [2], in data set [3], in data set [4], in [5] and in [6] was greater than 250 µg/mL throughout. The minimal fungicidal concentration (MFC) in [7], in data set [8], in [9] and in data set [10] was greater than 250 µg/mL in each case. Besides, the MIC in [1], in data set [2], in data set [3], in data set [4], in data set [5] and in data set [6] was greater than 250 µg/mL in each case. Also, the minimal inhibitory concentration (MIC) in data set [7], in data set [8], in data set [9] and in data set [10] was greater than 250 µg/mL throughout.

For `CC1=CC(O)N(c2ccccc2)C1=O` (configuration not stated), the MFC in data set [1], in [2], in data set [3], in [4], in data set [5] and in data set [6] was greater than 250 µg/mL throughout. Further, the MFC in [7], in data set [8], in data set [9] and in [10] was greater than 250 µg/mL each time. Also, the MIC in [1], in [2], in [3], in data set [4], in data set [5] and in data set [6] was greater than 250 µg/mL in each case. Also, the MIC in data set [7], in data set [8], in data set [9] and in [10] was greater than 250 µg/mL throughout.

On to `CC1=CC(O)N(Cc2ccccc2)C1=O` (configuration not stated), for which the MFC in data set [1], in [2], in data set [3], in data set [4], in data set [5] and in data set [6] was greater than 250 µg/mL in each case. Besides, the MFC in data set [7], in data set [8], in [9] and in data set [10] was greater than 250 µg/mL each time. Also, the MIC in data set [1], in data set [2], in data set [3], in data set [4], in [5] and in [6] was greater than 250 µg/mL each time. The MIC in data set [7], in data set [8], in [9] and in data set [10] was greater than 250 µg/mL in each case.

With `CC1=CC(O)N(CCc2ccccc2)C1=O` (configuration not stated), the MFC in data set [1], in data set [2], in data set [3], in data set [4], in [5] and in data set [6] was greater than 250 µg/mL each time. For the same compound, the MFC in [7], in [8], in [9] and in data set [10] was greater than 250 µg/mL each time. For the same compound, the MIC in data set [1], in [2], in [3], in data set [4], in data set [5] and in data set [6] was greater than 250 µg/mL throughout. In addition, the MIC in data set [7], in data set [8], in data set [9] and in data set [10] was greater than 250 µg/mL throughout.

For the compound `CC1=CC(O)N(CCCc2ccccc2)C1=O` (configuration not stated), the minimal fungicidal concentration (MFC) in data set [1], in data set [2], in data set [3], in [4], in data set [5] and in [6] was greater than 250 µg/mL throughout. Moreover, the MFC in data set [7], in data set [8], in [9] and in data set [10] was greater than 250 µg/mL each time. Also, the MIC in [1], in data set [2], in data set [3], in data set [4], in data set [5] and in [6] was greater than 250 µg/mL each time. Besides, the MIC in data set [7], in data set [8], in data set [9] and in [10] was greater than 250 µg/mL each time.

As to `CC1=CC(O)N(CCCCc2ccccc2)C1=O` (configuration not stated), the MFC in data set [1], in data set [2], in data set [3], in data set [4], in [5] and in data set [6] was greater than 250 µg/mL throughout. Further, the MFC in [7], in [8], in data set [9] and in [10] was greater than 250 µg/mL each time. The MIC in data set [1], in [2], in [3], in data set [4], in [5] and in [6] was greater than 250 µg/mL throughout. Further, the MIC in [7], in data set [8], in data set [9] and in data set [10] was greater than 250 µg/mL each time.

The HC50 is the concentration giving 50% haemolysis. One may read the GI50 as the concentration at which growth is held to half of that of the control. For the compound `O=C1C=CC(=O)N1c1ccccc1`, the minimum fungicidal concentration (MFC) is 7.81 µg/mL (≈ 45.1 µM) in data set [1]; 15.6 µg/mL (≈ 90.3 µM) in data set [2]; 62.5 µg/mL (≈ 361 µM) in data set [3]; 62.5 µg/mL (≈ 361 µM) in data set [4]; 7.81 µg/mL (≈ 45.1 µM) in data set [5]; 7.81 µg/mL (≈ 45.1 µM) in data set [6]. The MFC in data set [7] was 125 µg/mL (≈ 722 µM); in [8], 15.6 µg/mL (≈ 90.3 µM); in data set [9], 7.81 µg/mL (≈ 45.1 µM); in [10] it was greater than 250 µg/mL. Besides, the MIC in [1] came to 3.9 µg/mL (≈ 22.5 µM); in [2], 7.81 µg/mL (≈ 45.1 µM); in data set [3], 15.6 µg/mL (≈ 90.3 µM); in [4] it was 31.2 µg/mL (≈ 180 µM); in data set [5], 7.81 µg/mL (≈ 45.1 µM); in [6], 3.9 µg/mL (≈ 22.5 µM). The minimum inhibitory concentration (MIC) in data set [7] was 62.5 µg/mL (≈ 361 µM); in data set [9] it was 3.9 µg/mL (≈ 22.5 µM); in [10], 250 µg/mL (≈ 1440 µM). For the same compound, the concentration for 50% haemolysis (HC50) in data set [11] was greater than 250 µg/mL. For the same compound, the 50% growth inhibitory concentration (GI50) in data set [12], in [13] and in data set [14] was greater than 10 µg/mL throughout.

For `C[C@@H]1[C@H](O)[C@@H](C)/C=C/C=C/C=C/C=C/C=C/C=C/C=C/[C@H](O[C@@H]2O[C@H](C)[C@@H](O)[C@H](N)[C@@H]2O)C[C@@H]2O[C@](O)(C[C@@H](O)C[C@@H](O)[C@H](O)CC[C@@H](O)C[C@@H](O)CC(=O)O[C@H]1C)C[C@H](O)[C@H]2C(=O)O` [AMPHOTERICIN B], the MFC in [1] is 1.95 µg/mL (≈ 2.11 µM); in data set [2] it was 0.48 µg/mL (≈ 0.519 µM); in data set [3], 0.97 µg/mL (≈ 1.05 µM); in data set [4] it was 3.9 µg/mL (≈ 4.22 µM); in data set [5] it was 0.24 µg/mL (≈ 0.26 µM); in data set [6], 1.95 µg/mL (≈ 2.11 µM). Moreover, the MFC came out at 1.95 µg/mL (≈ 2.11 µM) in [7], 0.97 µg/mL (≈ 1.05 µM) in [8], 0.24 µg/mL (≈ 0.26 µM) in [9] and 0.97 µg/mL (≈ 1.05 µM) in data set [10]. For the same compound, the MIC in [1] turned out to be 0.48 µg/mL (≈ 0.519 µM); in data set [2], 0.12 µg/mL (≈ 0.13 µM); in data set [3] it was 0.24 µg/mL (≈ 0.26 µM); in data set [4] it was 0.48 µg/mL (≈ 0.519 µM); in data set [5], 0.06 µg/mL (≈ 0.0649 µM); in [6] it was 0.97 µg/mL (≈ 1.05 µM). For the same compound, the MIC in data set [7] was 0.48 µg/mL (≈ 0.519 µM); in [8], 0.48 µg/mL (≈ 0.519 µM); in data set [9], 0.06 µg/mL (≈ 0.0649 µM); in data set [10], 0.48 µg/mL (≈ 0.519 µM).

Consider `CC(=O)N1CCN(c2ccc(OCC3COC(Cn4ccnc4)(c4ccc(Cl)cc4Cl)O3)cc2)CC1` (configuration not stated) [KETOCONAZOLE], for which the MFC in data set [1] worked out at 0.97 µg/mL (≈ 1.83 µM); in [2] it was 0.24 µg/mL (≈ 0.452 µM); in data set [3] it was 1.95 µg/mL (≈ 3.67 µM); in data set [4], 1.95 µg/mL (≈ 3.67 µM); in data set [5] it was 0.12 µg/mL (≈ 0.226 µM); in [6] it was 1.95 µg/mL (≈ 3.67 µM). The MFC in data set [7] came out at 3.9 µg/mL (≈ 7.34 µM); in data set [8], 0.97 µg/mL (≈ 1.83 µM); in data set [9], 0.12 µg/mL (≈ 0.226 µM); in [10], 3.9 µg/mL (≈ 7.34 µM). The MIC worked out at 0.48 µg/mL (≈ 0.903 µM) in [1]; 0.06 µg/mL (≈ 0.113 µM) in data set [2]; 0.24 µg/mL (≈ 0.452 µM) in [3]; 0.24 µg/mL (≈ 0.452 µM) in data set [4]; 0.03 µg/mL (≈ 0.0565 µM) in data set [5]; 0.48 µg/mL (≈ 0.903 µM) in [6]. Also, the MIC in data set [7] was 0.48 µg/mL (≈ 0.903 µM); in data set [9], 0.03 µg/mL (≈ 0.0565 µM); in [10], 0.12 µg/mL (≈ 0.226 µM).
